Assay results: ChEMBL document CHEMBL1137088, “Distamycin analogues with enhanced lipophilicity: synthesis and antimicrobial activity” (2004)
≈ marks a conversion by molar mass, not a printed value. Where “and” joins values, the source holds several entries; their conditions need not be identical. Equal entries are not always repeated. Calls of active or inactive are those of the source. The rule behind the calls is not given here.

What was measured:
[1] = tested on: Mycolicibacterium fortuitum; experiment: Antibacterial activity against Mycobacterium fortuitum NCTC 10394 strain; na = not active; assay type: functional, organism-based
Enterobacter cloacae = experiment: Antibacterial activity against Enterobacter cloacae NCTC 10005 strain.; assay type: functional, organism-based
Candida albicans = experiment: Antifungal activity against Candida albicans NCPF 3179 strain.; assay type: functional
Staphylococcus aureus [2] = experiment: Antibacterial activity against MRSA PHLS M1 strain; na = not active; assay type: functional, organism-based
Aspergillus nidulans = experiment: Antifungal activity against Aspergillus nidulans CABI 0160037 strain; na = not active; assay type: functional
Staphylococcus aureus [3] = experiment: Antibacterial activity against Staphylococcus aureus NCTC 6571 strain; na = not active; assay type: functional, organism-based
Klebsiella aerogenes [4] = experiment: Antibacterial activity against Klebsiella aerogenes WRL CN 345 strain; na = not active; assay type: functional, organism-based
Proteus vulgaris = experiment: Antibacterial activity against Proteus vulgaris NCTC 4175 strain.; assay type: functional
Escherichia coli [5] = experiment: Antibacterial activity against Escherichia coli NCTC 9001 strain.; assay type: functional, organism-based
Aspergillus niger [6] = experiment: Antifungal activity against Aspergillus niger IMI17454 strain; na = not active; assay type: functional
Enterococcus faecalis [7] = experiment: Antibacterial activity against Streptococcus faecalis NCTC 775 strain; na = not active; assay type: functional, organism-based
[8] = Antibacterial activity against Proteus vulgaris NCTC 4175 strain; na = not active; assay type: functional
[9] = Antifungal activity against Candida albicans NCPF 3179 strain; na = not active; assay type: functional
Aspergillus niger [10] = experiment: Antifungal activity against Aspergillus niger IMI17454 strain.; assay type: functional
Staphylococcus aureus [11] = experiment: Antibacterial activity against methicillin-resistant Staphylococcus aureus (MRSA) PHLS M1 strain.; assay type: functional
In short: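 Read-out is the minimum inhibitory concentration, reported in µM. Amoxycillin is tested alongside as the reference antibiotic.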

Staphylococcus aureus [12] = experiment: Antibacterial activity against Staphylococcus aureus NCTC 6571 strain.; assay type: functional
Klebsiella aerogenes [13] = experiment: Antibacterial activity against Klebsiella aerogenes WRL CN 345 strain.; assay type: functional, WRL CN 375
Enterococcus faecalis [14] = experiment: Antibacterial activity against Streptococcus faecalis NCTC 775 strain.; assay type: functional
[15] = tested on: Mycolicibacterium fortuitum; experiment: Antibacterial activity against Mycobacterium fortuitum NCTC 10394 strain.; assay type: functional
Escherichia coli [16] = experiment: Antibacterial activity against Escherichia coli NCTC 9001 strain; assay type: functional
[17] = Antibacterial activity against Enterobacter cloacae NCTC 10005 strain; assay type: functional
[18] = Candida albicans, read-out: MIC
[19] = Aspergillus niger, read-out: MIC
[20] = Klebsiella aerogenes, WRL CN 375, read-out: MIC

| MIC [1] | MIC (Enterobacter cloacae) | MIC (Candida albicans; [18]) | MIC (Staphylococcus aureus [2]) | MIC (Aspergillus nidulans) | MIC (Staphylococcus aureus [3]) | MIC (Klebsiella aerogenes [4]) | MIC (Proteus vulgaris) | MIC (Escherichia coli [5]) | MIC (Aspergillus niger [6]) | MIC (Enterococcus faecalis [7]) | MIC [8] | MIC [9] | MIC (Staphylococcus aureus [12]) | SMILES | MIC (Aspergillus niger [10]; [19]) | MIC (Staphylococcus aureus [11]) | MIC (Klebsiella aerogenes [13]; [20]) | MIC (Enterococcus faecalis [14]) | also measured |
| --- | --- | --- | --- | --- | --- | --- | --- | --- | --- | --- | --- | --- | --- | --- | --- | --- | --- | --- | --- |
| inactive | inactive | 159 µM (≈ 81.7 µg/mL) | inactive | inactive | inactive | inactive | 79.6 µM (≈ 40.9 µg/mL) | inactive | inactive | inactive | – | – | – | Cc1sc(NC=O)cc1C(=O)Nc1cc(C(=O)Nc2cc(C(=O)NCCCN(C)C)n(C)c2)n(C)c1 | – | – | – | – | – |
| inactive | inactive | – | inactive | inactive | inactive | inactive | – | inactive | inactive | inactive | inactive | inactive | – | CC(C)n1cc(NC(=O)c2cc(NC=O)cn2C)cc1C(=O)Nc1cc(C(=O)NCCCN2CCOCC2)n(C)c1 | – | – | – | – | – |
| inactive | inactive | – | inactive | inactive | – | inactive | – | inactive | inactive | inactive | inactive | inactive | 19 µM (≈ 10.3 µg/mL) | CCn1cc(NC(=O)c2nc(NC(=O)c3nc(NC=O)cn3CC)cn2CC)nc1C(=O)NCCCN(C)C | – | – | – | – | – |
| inactive | inactive | 153 µM (≈ 82.4 µg/mL) | inactive | inactive | inactive | – | 153 µM (≈ 82.4 µg/mL) | inactive | – | inactive | inactive | – | – | CC(=O)Nc1cc(C(=O)Nc2cc(C(=O)Nc3cc(C(=O)NCCCN(C)C)n(C)c3)n(C(C)C)c2)n(C)c1 | – | – | 153 µM (≈ 82.4 µg/mL) | 73.5 µM (≈ 39.6 µg/mL) | MIC (Candida albicans): 147 µM (≈ 79.2 µg/mL); MIC (Klebsiella aerogenes [13]): 147 µM (≈ 79.2 µg/mL); MIC (Aspergillus niger [10]): 153 µM and 73.5 µM; MIC [15]: 147 µM (≈ 79.2 µg/mL) |
| inactive | inactive | – | inactive | inactive | – | – | 156 µM (≈ 82.3 µg/mL) | inactive | – | inactive | – | inactive | 156 µM (not active) (≈ 82.3 µg/mL) | CC(=O)Nc1cc(C(=O)Nc2cc(C(=O)Nc3cc(C(=O)NCCCN(C)C)n(C)c3)n(C)c2)c(C)s1 | 156 µM (≈ 82.3 µg/mL) | – | 156 µM (≈ 82.3 µg/mL) | – | – |
| inactive | inactive | – | inactive | inactive | – | inactive | 164 µM (≈ 81.4 µg/mL) | inactive | inactive | – | – | inactive | 10 µM (≈ 4.97 µg/mL) | CN(C)CCCNC(=O)c1cc(NC(=O)c2cc(NC(=O)c3cc(NC=O)cn3C)cn2C)cn1C | – | – | – | 0.31 µM (≈ 0.154 µg/mL) | – |

| SMILES | MIC [1] | MIC (Enterobacter cloacae) | MIC (Candida albicans; [18]) | MIC (Staphylococcus aureus [2]) | MIC (Aspergillus nidulans) | MIC (Staphylococcus aureus [3]) | MIC (Klebsiella aerogenes [4]) | MIC (Proteus vulgaris) | MIC (Escherichia coli [5]) | MIC (Aspergillus niger [6]) | MIC (Enterococcus faecalis [7]) | MIC [8] | MIC [9] | MIC (Staphylococcus aureus [12]) | MIC (Aspergillus niger [10]; [19]) | MIC (Staphylococcus aureus [11]) | MIC (Klebsiella aerogenes [13]; [20]) | MIC (Enterococcus faecalis [14]) | also measured |
| --- | --- | --- | --- | --- | --- | --- | --- | --- | --- | --- | --- | --- | --- | --- | --- | --- | --- | --- | --- |
| CC(C)CCn1cc(NC(=O)c2cc(NC=O)cn2C)cc1C(=O)Nc1cc(C(=O)NCCCN2CCOCC2)n(C)c1 | inactive | inactive | – | – | inactive | inactive | inactive | – | inactive | – | inactive | inactive | inactive | – | 70.6 µM (≈ 42 µg/mL) | 70.6 µM (≈ 42 µg/mL) | – | – | – |
| CC(=O)Nc1nc(C(=O)Nc2cc(C(=O)Nc3cc(C(=O)NCCCN(C)C)n(C)c3)n(C)c2)c(C(C)C)s1 | – | – | 74.6 µM (≈ 41.5 µg/mL) | – | – | – | – | 149 µM (≈ 82.9 µg/mL) | – | – | – | – | – | 70 µM (≈ 39 µg/mL) | 149 µM (≈ 82.9 µg/mL) | 149 µM (≈ 83.1 µg/mL) | 149 µM (≈ 82.9 µg/mL) | 74.5 µM (≈ 41.5 µg/mL) | MIC (Escherichia coli [16]): 149 µM (≈ 82.9 µg/mL); MIC [17]: 149 µM (≈ 82.9 µg/mL); MIC [15]: 74.6 µM (≈ 41.5 µg/mL) |
| CC(C)n1cc(NC(=O)c2cc(NC=O)cn2C)cc1C(=O)Nc1cc(C(=O)NCCCN(C)C)n(C)c1 | inactive | inactive | – | – | inactive | inactive | – | 157 µM (≈ 82.4 µg/mL) | inactive | – | – | – | inactive | – | 157 µM (≈ 82.4 µg/mL) | 157 µM (≈ 82.4 µg/mL) | 39.1 µM (≈ 20.5 µg/mL) | 157 µM (≈ 82.4 µg/mL) | – |
